Measured values published in ChEMBL document CHEMBL1132488, “On the bioactive conformation of NAN-190 (1) and MP3022 (2), 5-HT(1A) receptor antagonists” (J Med Chem, 1999).

Legend:
Rattus norvegicus [1] = test: Effect on 8-OH-DPAT-Induced LLR(lower lip retraction) in rats at a dose of 8 mg/kg; assay type: functional
Summary of the method: (§1)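 Male Wistar rats, groups of 6. Compound given ip in 1% Tween 80 45 min before 8-OH-DPAT 1 mg/kg sc. Lower incisor visibility scored 0/0.5/1 at 15, 30 and 45 min after agonist, summed (max 3). Mean ± SEM; Newman–Keuls test; ED50 with range.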

Rattus norvegicus [2] = species: Rattus norvegicus; test: Effect on 8-OH-DAPT- induced behavioral syndrome(FBP: flat body posture) by the compound in reserpine pretreated rats at a dose of 8.; assay type: functional
Summary of the method: (§2)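 Reserpinized male Wistar rats (reserpine 1 mg/kg sc, 18 h before), groups of 6. Compound given ip in 1% Tween 80 60 min before 8-OH-DPAT 5 mg/kg sc. FBP/FT rated 0–3 at 3, 6, 9, 12 and 15 min after agonist, summed (max 15). Mean ± SEM; Newman–Keuls test; ED50 with range.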

Rattus norvegicus [3] = species: Rattus norvegicus; test: Effective dose of the required to inhibit symptoms produced by 8-OH-DPAT; assay type: functional; summary of the method: as §2
Rattus norvegicus [4] = species: Rattus norvegicus; test: Effect on 8-OH-DAPT- induced behavioral syndrome(FBP: flat body posture) by the compound in reserpine pretreated rats at a dose of 4.; assay type: functional; summary of the method: as §2
Rattus norvegicus [5] = test: Effect on 8-OH-DPAT-Induced LLR(lower lip retraction) in rats at a dose of 4 mg/kg; assay type: functional; summary of the method: as §1
Rattus norvegicus [6] = species: Rattus norvegicus; test: Induction of behavioral syndrome(FT: forepaw treading) by the compound in reserpine pretreated rats at a dose of 2.; assay type: functional
Rattus norvegicus [7] = species: Rattus norvegicus; test: Effect on 8-OH-DAPT- induced behavioral syndrome(FT: forepaw treading) by the compound in reserpine pretreated rats at a dose of 4.; assay type: functional; summary of the method: as §2
Rattus norvegicus [8] = species: Rattus norvegicus; test: Induction of behavioral syndrome(FBP: flat body posture) by the compound in reserpine pretreated rats at a dose of 2.; assay type: functional
Summary of the method: (§3)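 Male Wistar rats (260–300 g), groups of 6, given reserpine 1 mg/kg sc 18 h before test. Compounds given ip as 1% Tween 80 suspension. FBP and FT rated 0–3 in 45-s sessions every 3 min, starting 3 min after dosing. Score summed over 5 periods (max 15 per symptom). Mean ± SEM; Newman–Keuls test.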

Rattus norvegicus [9] = species: Rattus norvegicus; test: Induction of behavioral syndrome(FBP: flat body posture) by the compound in reserpine pretreated rats at a dose of 4.; assay type: functional
Summary of the method: (§4)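 Male Wistar rats (260–300 g) were given reserpine 1 mg/kg sc in saline 18 h before testing. Test compound was then given alone ip as a 1% Tween 80 suspension (2 mL/kg). FBP and FT were each scored 0–3 and summed (maximum 15). n=6 per group; mean ± SEM; Newman–Keuls test.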

Rattus norvegicus [10] = species: Rattus norvegicus; test: Effect on 8-OH-DAPT- induced behavioral syndrome(FT: forepaw treading) by the compound in reserpine pretreated rats at a dose of 2.; assay type: functional
Rattus norvegicus [11] = test: Effect on 8-OH-DPAT-Induced LLR(lower lip retraction) in rats at a dose of 16 mg/kg; assay type: functional; summary of the method: as §1
Rattus norvegicus [12] = test: Induction of LLR(lower lip retraction) by the compound in rats at a dose of 4 mg/kg; assay type: functional
Summary of the method: (§5)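 Male Wistar rats, groups of 6, given compound alone ip as 1% Tween 80 suspension. Lower incisor visibility scored 0/0.5/1 at 15, 30 and 45 min after dosing, summed (max 3 per rat). Mean ± SEM versus vehicle, Newman–Keuls test; ED50 with range.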

Rattus norvegicus [13] = species: Rattus norvegicus; test: Induction of behavioral syndrome(FT: forepaw treading) by the compound in reserpine pretreated rats at a dose of 4.; assay type: functional; summary of the method: as §4
[14] = target: T1, 5-hydroxytryptamine receptor 1A (Rattus norvegicus, UniProt P19327); test: Ability to displace [3H]8-OH-DPAT from 5-hydroxytryptamine 1A receptor
T1 sequence (P19327 whole entry): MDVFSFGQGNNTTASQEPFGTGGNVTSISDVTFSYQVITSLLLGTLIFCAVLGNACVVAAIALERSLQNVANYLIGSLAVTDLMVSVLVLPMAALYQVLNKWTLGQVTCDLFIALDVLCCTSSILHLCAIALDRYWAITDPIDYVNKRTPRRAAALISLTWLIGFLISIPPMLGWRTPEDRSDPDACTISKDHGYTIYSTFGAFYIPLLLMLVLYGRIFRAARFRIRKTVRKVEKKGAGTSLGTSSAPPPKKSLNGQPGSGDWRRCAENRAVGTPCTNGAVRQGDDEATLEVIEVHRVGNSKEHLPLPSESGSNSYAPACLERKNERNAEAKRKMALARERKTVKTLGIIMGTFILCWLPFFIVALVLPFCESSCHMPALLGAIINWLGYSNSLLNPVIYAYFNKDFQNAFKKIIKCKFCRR
Summary of the method: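 Rat hippocampal membranes, [3H]8-OH-DPAT radioligand. Ki from at least three competition experiments, each with 10–14 drug concentrations run in triplicate. Ki calculated with the Cheng–Prusoff equation.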

Rattus norvegicus [15] = species: Rattus norvegicus; test: Induction of behavioral syndrome(FT: forepaw treading) by the compound in reserpine pretreated rats at a dose of 8.; assay type: functional; summary of the method: as §4
Rattus norvegicus [16] = species: Rattus norvegicus; test: Induction of behavioral syndrome(FBP: flat body posture) by the compound in reserpine pretreated rats at a dose of 8.; assay type: functional; summary of the method: as §4
Rattus norvegicus [17] = species: Rattus norvegicus; test: Effect on 8-OH-DAPT- induced behavioral syndrome(FBP: flat body posture) by the compound in reserpine pretreated rats at a dose of 2.; assay type: functional
Rattus norvegicus [18] = species: Rattus norvegicus; test: Dose Inducing behavioral syndrome(FBP: flat body posture) by the compound in reserpine pretreated rats.; assay type: functional; summary of the method: as §3
Rattus norvegicus [19] = test: Induction of LLR(lower lip retraction) by the compound in rats at a dose of 16 mg/kg; assay type: functional; summary of the method: as §5
Rattus norvegicus [20] = test: Induction of LLR(lower lip retraction) by the compound in rats at a dose of 8 mg/kg; assay type: functional; summary of the method: as §5
Rattus norvegicus [21] = species: Rattus norvegicus; test: Effect on 8-OH-DAPT- induced behavioral syndrome(FT: forepaw treading) by the compound in reserpine pretreated rats at a dose of 8.; assay type: functional; summary of the method: as §2
Rattus norvegicus [22] = species: Rattus norvegicus; test: Dose Inducing behavioral syndrome(FT: forepaw treading) by the compound in reserpine pretreated rats.; assay type: functional; summary of the method: as §3
Rattus norvegicus [23] = species: Rattus norvegicus; test: Induction of behavioral syndrome(FBP: flat body posture) by the compound in reserpine pretreated rats at a dose of 8; FBP mean score; assay type: functional; summary of the method: as §4
Rattus norvegicus [24] = test: Effect on 8-OH-DPAT-Induced LLR(lower lip retraction) in rats at a dose of 8 mg/kg; LLR score; assay type: functional; summary of the method: as §1
Rattus norvegicus [25] = species: Rattus norvegicus; test: Induction of behavioral syndrome(FT: forepaw treading) by the compound in reserpine pretreated rats at a dose of 8; FT mean score; assay type: functional; summary of the method: as §4
Rattus norvegicus [26] = species: Rattus norvegicus; test: Induction of behavioral syndrome(FBP: flat body posture) by the compound in reserpine pretreated rats at a dose of 4; FBP mean score; assay type: functional; summary of the method: as §4
Rattus norvegicus [27] = test: Effect on 8-OH-DPAT-Induced LLR(lower lip retraction) in rats at a dose of 16 mg/kg; LLR score; assay type: functional; summary of the method: as §1
Rattus norvegicus [28] = species: Rattus norvegicus; test: Effect on 8-OH-DAPT- induced behavioral syndrome(FBP: flat body posture) by the compound in reserpine pretreated rats at a dose of 16; FBP mean score; assay type: functional; summary of the method: as §2
Rattus norvegicus [29] = test: Effect on 8-OH-DPAT-Induced LLR(lower lip retraction) in rats at a dose of 4 mg/kg; LLR score; assay type: functional; summary of the method: as §1
Rattus norvegicus [30] = species: Rattus norvegicus; test: Induction of behavioral syndrome(FT: forepaw treading) by the compound in reserpine pretreated rats at a dose of 16; FT mean score; assay type: functional; summary of the method: as §4
Rattus norvegicus [31] = species: Rattus norvegicus; test: Effect on 8-OH-DAPT- induced behavioral syndrome(FT: forepaw treading) by the compound in reserpine pretreated rats at a dose of 16; FT mean score; assay type: functional; summary of the method: as §2
Rattus norvegicus [32] = test: Induction of LLR(lower lip retraction) by the compound in rats at a dose of 4 mg/kg; LLR score; assay type: functional; summary of the method: as §5
Rattus norvegicus [33] = species: Rattus norvegicus; test: Effect on 8-OH-DAPT- induced behavioral syndrome(FBP: flat body posture) by the compound in reserpine pretreated rats at a dose of 4; FBP mean score; assay type: functional; summary of the method: as §2
Rattus norvegicus [34] = species: Rattus norvegicus; test: Dose Inducing behavioral syndrome(FBP: flat body posture) by the compound in reserpine pretreated rats; assay type: functional; summary of the method: as §3
Rattus norvegicus [35] = species: Rattus norvegicus; test: Effect on 8-OH-DAPT- induced behavioral syndrome(FT: forepaw treading) by the compound in reserpine pretreated rats at a dose of 4; FT mean score; assay type: functional; summary of the method: as §2
Rattus norvegicus [36] = species: Rattus norvegicus; test: Effect on 8-OH-DAPT- induced behavioral syndrome(FBP: flat body posture) by the compound in reserpine pretreated rats at a dose of 8; FBP mean score; assay type: functional; summary of the method: as §2
Rattus norvegicus [37] = test: Induction of LLR(lower lip retraction) by the compound in rats at a dose of 8 mg/kg; LLR score; assay type: functional; summary of the method: as §5
Rattus norvegicus [38] = test: Induction of LLR(lower lip retraction) by the compound in rats at a dose of 16 mg/kg; LLR score; assay type: functional; summary of the method: as §5
Rattus norvegicus [39] = species: Rattus norvegicus; test: Induction of behavioral syndrome(FBP: flat body posture) by the compound in reserpine pretreated rats at a dose of 16; FBP mean score; assay type: functional; summary of the method: as §3
Rattus norvegicus [40] = species: Rattus norvegicus; test: Induction of behavioral syndrome(FT: forepaw treading) by the compound in reserpine pretreated rats at a dose of 4; FT mean score; assay type: functional; summary of the method: as §4
Rattus norvegicus [41] = species: Rattus norvegicus; test: Effect on 8-OH-DAPT- induced behavioral syndrome(FT: forepaw treading) by the compound in reserpine pretreated rats at a dose of 8; FT mean score; assay type: functional; summary of the method: as §2

Structure (SMILES): COc1ccccc1N1CCN(C2CCC(N3C(=O)c4ccccc4C3=O)CC2)CC1 (centres undefined)
- LLR score (Rattus norvegicus [1]): 1.5
- FBP mean score (Rattus norvegicus [2]): 5.6
- ED50 (Rattus norvegicus [3]): 7.5 mg/kg
- FBP mean score (Rattus norvegicus [4]): 8.8
- LLR score (Rattus norvegicus [5]): 2
- FT mean score (Rattus norvegicus [6]): 0.1
- FT mean score (Rattus norvegicus [7]): 4.2
- FBP mean score (Rattus norvegicus [8]): 0.1
- FBP mean score (Rattus norvegicus [9]): 0.2
- FT mean score (Rattus norvegicus [10]): 6.2
- LLR score (Rattus norvegicus [11]): 0.6
- LLR score (Rattus norvegicus [12]): 1.3
- FT mean score (Rattus norvegicus [13]): 0.2
- Ki [14]: 8 nM
- FT mean score (Rattus norvegicus [15]): 0.2
- FBP mean score (Rattus norvegicus [16]): 0.2
- FBP mean score (Rattus norvegicus [17]): 9.8
- ED50 (Rattus norvegicus [18]): 6.3
- LLR score (Rattus norvegicus [19]): 1.2
- LLR score (Rattus norvegicus [20]): 1
- FT mean score (Rattus norvegicus [21]): 1
- ED50 (Rattus norvegicus [22]): 2.3 mg/kg

Structure (SMILES): COc1ccccc1N1CCN(CCCn2nnc3ccccc32)CC1
- FBP mean score (Rattus norvegicus [23]): 0.2
- LLR score (Rattus norvegicus [24]): 0.7
- ED50 (Rattus norvegicus [3]): 6.5 mg/kg
- FT mean score (Rattus norvegicus [25]): 0.2
- FBP mean score (Rattus norvegicus [26]): 0.2
- LLR score (Rattus norvegicus [27]): 0.9
- FBP mean score (Rattus norvegicus [28]): 6.1
- LLR score (Rattus norvegicus [29]): 1.1
- FT mean score (Rattus norvegicus [30]): 0.1
- FT mean score (Rattus norvegicus [31]): 2.6
- LLR score (Rattus norvegicus [32]): 0
- FBP mean score (Rattus norvegicus [33]): 11.5
- ED50 (Rattus norvegicus [34]): 10.5 mg/kg
- FT mean score (Rattus norvegicus [35]): 5.8
- FBP mean score (Rattus norvegicus [36]): 8
- LLR score (Rattus norvegicus [37]): 0.1
- LLR score (Rattus norvegicus [38]): 0.6
- FBP mean score (Rattus norvegicus [39]): 0.1
- FT mean score (Rattus norvegicus [40]): 0.2
- ED50 (Rattus norvegicus [22]): 5.2 mg/kg
- FT mean score (Rattus norvegicus [41]): 3.7

Structure (SMILES): O=C1[C@H]2CCCC[C@H]2C(=O)N1C1CCC(N2CCc3ccccc3C2)CC1 (some centres undefined)
- Ki [14]: 1600 nM
